Measured values: ChEMBL document CHEMBL2331500, “Bioactive flavaglines and other constituents isolated from Aglaia perviridis” (J Nat Prod, 2013)

Assays:
HT-29 = test: Cytotoxicity against human HT-29 cells; format: functional; details: read-out: ED50 (the source's name)
How it was run: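 HT-29 human colon cancer cells, run by a previously described protocol on all isolates. Growth inhibition was reported as ED50, and a positive control compound was run alongside.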

[1] = target: Transcription factor p65 (Homo sapiens) (UniProt Q04206); test: Inhibition of NF-kappaB p65 (unknown origin) by ELISA
[2] = Cytotoxicity against human CCD-112CoN cells; format: cell-based; details: read-out: ED50 (the source's name)

Transcription factor p65 (Homo sapiens), sequence (Q04206 whole entry): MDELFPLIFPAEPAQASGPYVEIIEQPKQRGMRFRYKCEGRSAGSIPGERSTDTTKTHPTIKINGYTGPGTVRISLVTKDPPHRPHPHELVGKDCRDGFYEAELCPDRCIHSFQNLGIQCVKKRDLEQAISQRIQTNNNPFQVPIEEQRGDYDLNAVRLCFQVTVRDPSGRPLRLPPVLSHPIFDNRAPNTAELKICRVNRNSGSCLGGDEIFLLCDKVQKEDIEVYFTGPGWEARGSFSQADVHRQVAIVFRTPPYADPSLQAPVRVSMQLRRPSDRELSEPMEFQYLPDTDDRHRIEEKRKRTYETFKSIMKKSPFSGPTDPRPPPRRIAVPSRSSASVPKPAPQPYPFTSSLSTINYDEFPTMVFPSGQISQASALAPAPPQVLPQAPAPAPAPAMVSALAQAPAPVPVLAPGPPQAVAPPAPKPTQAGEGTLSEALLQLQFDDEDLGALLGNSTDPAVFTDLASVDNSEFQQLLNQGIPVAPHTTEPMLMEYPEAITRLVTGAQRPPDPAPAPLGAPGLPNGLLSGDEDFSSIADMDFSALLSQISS

Row | Compound | EC50 (HT-29; Homo sapiens, HT-29) | ED50 [1] | CC50 [2] | EC50 (HT-29)
1 | COC(=O)[C@H]1[C@@H](O)[C@@]2(O)c3c(OC)cc(OC)cc3O[C@@]2(c2ccc3c(c2)OCO3)[C@@H]1c1ccccc1 | 0.002 µM | 3.54 µM | > 50 µM | –
2 | COC(=O)[C@H]1[C@@H](OC=O)[C@@]2(O)c3c(OC)cc(OC)cc3O[C@@]2(c2ccc3c(c2)OCO3)[C@@H]1c1ccccc1 | 0.056 µM | – | > 50 µM | –
3 | COC(=O)[C@H]1[C@@H](O)[C@@]2(OC)c3c(OC)cc(OC)cc3O[C@@]2(c2ccc(OC)cc2)[C@@H]1c1ccccc1 | 4.9 µM | > 20 µM | > 50 µM | –
4 | CC(C)[C@H]1CC[C@]2(C)C(=O)CCC(C=O)=C[C@H]12 | > 20 µM | 0.005 µM | – | –
5 | CC1=CC(=O)CC(C)(C)[C@H]1CC[C@H](O)CO | > 10 µM | > 20 µM | – | –
6 | C=C(CC[C@@H](CO)[C@H]1CC[C@@]2(C)[C@@H]3CC[C@H]4C(C)(C)[C@@H](O)CC[C@@]45C[C@@]35CC[C@]12C)C(C)C | > 10 µM | > 20 µM | – | –
7 | COc1ccc(-c2oc3cc(OC)cc(OC)c3c(=O)c2O)cc1 | > 10 µM | > 20 µM | – | –
8 | COc1ccc([C@@]23Oc4cc(OC)cc(OC)c4[C@]2(OC)[C@H](O)C[C@H]3c2ccccc2)cc1 | > 10 µM | > 20 µM | – | –
9 | COc1cc(OC)c2c(c1)O[C@@]1(c3ccc4c(c3)OCO4)[C@H](c3ccccc3)C[C@@H](O)[C@@]21OC | 0.96 µM | > 20 µM | > 50 µM | –
10 | COC(=O)[C@H]1[C@@H](O)[C@@]2(OC)c3c(OC)cc(OC)cc3O[C@@]2(c2ccc3c(c2)OCO3)[C@@H]1c1ccccc1 | 4.7 µM | > 20 µM | > 50 µM | –
11 | COc1cc(OC)c2c(c1)O[C@@]1(c3ccc4c(c3)OCO4)[C@H](c3ccccc3)C[C@@H](O)[C@@]21O | 0.0067 µM | 0.33 µM | > 50 µM | –
12 | COC(=O)[C@H]1[C@@H](OC=O)[C@@]2(O)c3c(OC)cc(OC)cc3O[C@@]2(c2ccc(OC)cc2)[C@@H]1c1ccccc1 | 0.019 µM | > 20 µM | > 50 µM | –
13 | COc1ccc([C@]23Oc4cc(OC)cc(OC)c4[C@](O)(C2O)[C@@H](c2ccccc2)[C@@H]3C(=O)NCCCCNC(=O)/C(C)=C/CO)cc1 (stereo in doubt; 1) [listing 1 of 2 here] | – | – | – | > 10 µM
14 | COc1ccc([C@]23Oc4cc(OC)cc(OC)c4[C@](O)(C2O)[C@@H](c2ccccc2)[C@@H]3C(=O)NCCCCNC(=O)/C(C)=C/CO)cc1 (stereo in doubt; 1) [listing 2 of 2 here] | – | > 20 µM | – | –
15 | COc1ccc([C@]23Oc4cc(OC)cc(OC)c4[C@](O)(C2O)[C@@H](c2ccccc2)[C@@H]3C(=O)NCCCCNC(=O)/C(C)=C/CO)cc1 (stereo in doubt; 2) [listing 1 of 2 here] | – | – | > 50 µM | 0.46 µM
16 | COc1ccc([C@]23Oc4cc(OC)cc(OC)c4[C@](O)(C2O)[C@@H](c2ccccc2)[C@@H]3C(=O)NCCCCNC(=O)/C(C)=C/CO)cc1 (stereo in doubt; 2) [listing 2 of 2 here] | – | 2.4 µM | – | –
17 | COC(=O)[C@H]1[C@@H](O)[C@@]2(O)c3c(OC)cc(OC)cc3O[C@@]2(c2ccc(OC)cc2)[C@@H]1c1ccccc1 [AGLAFOLIN] | 0.012 µM | > 20 µM | > 50 µM | –
18 | CC(C)=C[C@H](O)[C@@H](O)[C@@H](CO)[C@H]1CC[C@@]2(C)[C@@H]3CC[C@H]4C(C)(C)[C@@H](O)CC[C@@]45C[C@@]35CC[C@]12C [ARGENTEANOL] | > 10 µM | > 20 µM | – | –
19 | CC1(C)[C@H](O)CC[C@]2(C)[C@H]3CC[C@@H]4[C@@H]([C@]5(C)CCC(=O)O5)CC[C@@]4(C)[C@]3(C)CC[C@@H]12 [CABRALEAHYDROXYLACTONE] | > 10 µM | > 20 µM | – | –
20 | COc1ccc([C@@]23Oc4cc(OC)cc(OC)c4[C@]2(O)[C@H](O)[C@H](C(N)=O)[C@H]3c2ccccc2)cc1 [DIDESMETHYLROCAGLAMIDE] | 0.021 µM | > 20 µM | > 50 µM | –
21 | CC1=CC(O)N(CCCCNC(=O)/C=C/c2ccccc2)C1=O (configuration not stated) [GIGANTAMIDE A] | > 10 µM | > 20 µM | – | –
22 | CC(=O)O[C@H]1C(=O)[C@@]2(C)[C@H]([C@H](OC(=O)c3ccccc3)[C@]3(O)C[C@H](OC(=O)[C@H](O)[C@@H](NC(=O)c4ccccc4)c4ccccc4)C(C)=C1C3(C)C)[C@]1(OC(C)=O)CO[C@@H]1C[C@@H]2O [PACLITAXEL] | 0.001 µM | – | 23 µM | –
23 | CC(C)=CC(=O)[C@@H](O)[C@@H](C)[C@H]1CC[C@@]2(C)[C@@H]3CC[C@H]4C(C)(C)[C@@H](O)CC[C@@]45C[C@@]35CC[C@]12C [PERVIRIDISINOL A] | > 10 µM | > 20 µM | – | –
24 | CC(C)=C[C@H]1OC[C@@H]([C@H]2CC[C@@]3(C)[C@@H]4CC[C@H]5C(C)(C)[C@@H](O)CC[C@@]56C[C@@]46CC[C@]23C)[C@@H]1O [PERVIRIDISINOL B] | > 10 µM | > 20 µM | – | –
25 | C=C(CC[C@@H](CO)[C@H]1CC[C@@]2(C)[C@@H]3CC[C@H]4[C@H](C)[C@@H](O)CC[C@@]45C[C@@]35CC[C@]12C)C(C)C [PERVIRIDISINOL C] | > 10 µM | > 20 µM | – | –
26 | COc1ccc([C@@]23Oc4cc(OC)cc(OC)c4[C@]2(O)[C@H](O)[C@H](C(=O)N(C)C)[C@H]3c2ccccc2)cc1 [ROCAGLAMIDE] | 0.005 µM | – | > 50 µM | –
27 | COc1ccc([C@@]23Oc4cc(OC)cc(OC)c4[C@]2(O)[C@H](O)C[C@H]3c2ccccc2)cc1 [ROCAGLAOL] | 0.0007 µM | 0.005 µM | > 50 µM | –
28 | COc1cc2ccc(=O)oc2cc1O [SCOPOLETIN] | > 10 µM | > 20 µM | – | –
